From ChEMBL document CHEMBL1153156, “Pyrrole derivatives as potent inhibitors of lymphocyte-specific kinase: Structure, synthesis, and SAR” (Bioorg Med Chem Lett, 2010)

Experiments:
[1] = target: Tyrosine-protein kinase Lck (Homo sapiens) (UniProt P06239); assay: Inhibition of human recombinant Lck expressed in insect cells by Packard topcount method
In short: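 Lck (5 ng/well) incubated with compound in 50 mM Hepes, 50 mM KCl, 25 mM MgCl₂, 5 mM MnCl₂, Na₃VO₄, 0.01% CHAPS, 1 mM DTT. Poly(Glu-Tyr) 4:1 substrate, ATP and ³³P-ATP added; 25 °C, 60 min. Stopped with 100 mM phosphoric acid, filtered onto membrane, scintillation counted. IC₅₀ from eight-point half-log curves; mean of at least two independent experiments.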

[2] = Immunosuppressive activity in C57BL6/J mouse T cells cocultured with mitomycin C-treated BALB/c spleen cells assessed as inhibition of [3H]thymidine incorporation after 72 hrs by mixed lymphocyte reaction assay; assay type: functional
In short: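 Nylon-wool-purified splenic and lymph node T cells from C57BL/6 mice (3 × 10⁵/well) cocultured with mitomycin-C-treated BALB/c spleen cells (2 × 10⁵/well), 37 °C, 5% CO₂, 72 h. Compounds added at culture start. ³H-thymidine pulse for last 4 h, incorporation counted. IC₅₀ from nine-point half-log concentration–response curves; mean of at least two independent experiments.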

[3] = target: Proto-oncogene tyrosine-protein kinase Src (Homo sapiens, UniProt P12931); assay: Inhibition of Src
[4] = target: Tyrosine-protein kinase CSK (Homo sapiens, UniProt P41240); assay: Inhibition of Csk
[5] = target: T1, Tyrosine-protein kinase ZAP-70 (Homo sapiens, UniProt P43403); assay: Inhibition of ZAP70
T1 sequence (P43403 whole entry): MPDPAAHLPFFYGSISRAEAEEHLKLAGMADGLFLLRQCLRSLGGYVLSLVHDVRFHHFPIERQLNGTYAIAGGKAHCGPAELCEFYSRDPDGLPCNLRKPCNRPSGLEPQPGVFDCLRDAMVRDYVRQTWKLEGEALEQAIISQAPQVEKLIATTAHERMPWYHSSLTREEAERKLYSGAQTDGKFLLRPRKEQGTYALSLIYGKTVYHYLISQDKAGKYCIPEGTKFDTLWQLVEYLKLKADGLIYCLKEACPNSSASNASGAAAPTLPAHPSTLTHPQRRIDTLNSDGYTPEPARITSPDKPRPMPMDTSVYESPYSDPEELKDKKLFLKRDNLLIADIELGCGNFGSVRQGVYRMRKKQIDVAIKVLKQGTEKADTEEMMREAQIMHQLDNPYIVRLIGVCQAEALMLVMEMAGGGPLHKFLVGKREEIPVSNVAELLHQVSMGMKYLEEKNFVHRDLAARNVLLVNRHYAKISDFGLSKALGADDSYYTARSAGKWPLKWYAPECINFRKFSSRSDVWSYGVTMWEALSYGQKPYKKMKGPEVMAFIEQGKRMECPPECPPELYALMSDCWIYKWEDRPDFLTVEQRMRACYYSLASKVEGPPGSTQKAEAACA

[6] = target: Dual specificity mitogen-activated protein kinase kinase 1 (Homo sapiens, UniProt Q02750); assay: Inhibition of MEK1
[7] = Inhibition of PKA
[8] = target: RAC-alpha serine/threonine-protein kinase (Homo sapiens, UniProt P31749); assay: Inhibition of PKB
[9] = Inhibition of PKC
[10] = target: Tyrosine-protein kinase ABL1 (Homo sapiens, UniProt P00519); assay: Inhibition of Abl
[11] = Inhibition of CAMK2
[12] = target: Cyclin-dependent kinase 1 (Homo sapiens, UniProt P06493); assay: Inhibition of CDK1
[13] = Selectivity ratio of IC50 for Src to IC50 for human recombinant Lck
[14] = Selectivity ratio of IC50 for Csk to IC50 for human recombinant Lck

Chain of Tyrosine-protein kinase Lck (Homo sapiens) (P06239 2-509 limits assumed): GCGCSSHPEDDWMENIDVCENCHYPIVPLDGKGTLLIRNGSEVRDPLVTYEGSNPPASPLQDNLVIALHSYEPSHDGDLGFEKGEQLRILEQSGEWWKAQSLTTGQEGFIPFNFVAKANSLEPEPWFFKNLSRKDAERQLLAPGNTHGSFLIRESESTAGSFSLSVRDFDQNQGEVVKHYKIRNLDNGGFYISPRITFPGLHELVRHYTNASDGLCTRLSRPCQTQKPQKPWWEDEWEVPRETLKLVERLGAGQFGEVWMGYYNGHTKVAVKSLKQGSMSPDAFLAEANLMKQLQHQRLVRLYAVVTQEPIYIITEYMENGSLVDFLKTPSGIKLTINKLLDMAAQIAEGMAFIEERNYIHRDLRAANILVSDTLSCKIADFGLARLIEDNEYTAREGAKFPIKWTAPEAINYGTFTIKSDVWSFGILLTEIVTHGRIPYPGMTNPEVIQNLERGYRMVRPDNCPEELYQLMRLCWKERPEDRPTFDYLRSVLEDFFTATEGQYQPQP
Chain of Tyrosine-protein kinase ABL1 (P00519 whole entry): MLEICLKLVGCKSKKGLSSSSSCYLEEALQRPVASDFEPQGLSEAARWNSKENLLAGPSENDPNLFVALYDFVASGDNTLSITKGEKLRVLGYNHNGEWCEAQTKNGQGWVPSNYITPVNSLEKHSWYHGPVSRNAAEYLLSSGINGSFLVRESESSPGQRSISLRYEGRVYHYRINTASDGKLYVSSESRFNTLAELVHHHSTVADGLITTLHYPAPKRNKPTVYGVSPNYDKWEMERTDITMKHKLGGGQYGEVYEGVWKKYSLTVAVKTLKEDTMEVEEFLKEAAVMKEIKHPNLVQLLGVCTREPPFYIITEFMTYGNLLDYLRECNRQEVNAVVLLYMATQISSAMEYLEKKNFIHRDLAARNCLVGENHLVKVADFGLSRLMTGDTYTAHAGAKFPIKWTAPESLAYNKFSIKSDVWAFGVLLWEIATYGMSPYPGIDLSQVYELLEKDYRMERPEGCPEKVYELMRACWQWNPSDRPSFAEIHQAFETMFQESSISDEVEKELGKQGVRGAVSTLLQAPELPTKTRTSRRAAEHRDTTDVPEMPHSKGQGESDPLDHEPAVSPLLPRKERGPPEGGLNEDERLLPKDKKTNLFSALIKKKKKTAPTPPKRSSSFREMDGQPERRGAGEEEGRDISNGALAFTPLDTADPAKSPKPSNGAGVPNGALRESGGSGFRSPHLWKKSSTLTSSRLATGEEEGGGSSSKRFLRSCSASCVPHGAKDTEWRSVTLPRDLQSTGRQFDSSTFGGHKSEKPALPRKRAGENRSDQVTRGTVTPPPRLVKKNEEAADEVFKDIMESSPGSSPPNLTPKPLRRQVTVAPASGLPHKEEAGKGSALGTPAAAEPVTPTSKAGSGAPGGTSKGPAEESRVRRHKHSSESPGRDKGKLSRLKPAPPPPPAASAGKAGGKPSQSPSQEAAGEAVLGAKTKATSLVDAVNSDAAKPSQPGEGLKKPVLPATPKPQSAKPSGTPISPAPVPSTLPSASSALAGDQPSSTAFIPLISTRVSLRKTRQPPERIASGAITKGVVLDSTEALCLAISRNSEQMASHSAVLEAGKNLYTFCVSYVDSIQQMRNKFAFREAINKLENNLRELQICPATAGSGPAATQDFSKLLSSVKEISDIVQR
Chain of RAC-alpha serine/threonine-protein kinase (P31749 whole entry): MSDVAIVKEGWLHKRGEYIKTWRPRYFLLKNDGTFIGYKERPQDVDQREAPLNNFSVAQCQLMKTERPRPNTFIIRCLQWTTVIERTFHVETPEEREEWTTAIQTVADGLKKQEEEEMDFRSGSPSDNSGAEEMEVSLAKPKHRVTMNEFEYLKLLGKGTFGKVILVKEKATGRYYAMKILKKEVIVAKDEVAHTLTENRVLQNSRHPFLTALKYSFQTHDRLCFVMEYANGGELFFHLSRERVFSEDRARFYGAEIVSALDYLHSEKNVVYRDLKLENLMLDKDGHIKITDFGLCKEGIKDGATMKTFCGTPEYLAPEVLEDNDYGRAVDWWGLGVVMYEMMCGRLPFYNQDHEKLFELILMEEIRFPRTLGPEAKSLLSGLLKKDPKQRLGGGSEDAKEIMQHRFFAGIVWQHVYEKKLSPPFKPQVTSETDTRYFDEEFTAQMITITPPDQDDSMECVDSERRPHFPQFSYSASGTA
Chain of Tyrosine-protein kinase CSK (P41240 whole entry): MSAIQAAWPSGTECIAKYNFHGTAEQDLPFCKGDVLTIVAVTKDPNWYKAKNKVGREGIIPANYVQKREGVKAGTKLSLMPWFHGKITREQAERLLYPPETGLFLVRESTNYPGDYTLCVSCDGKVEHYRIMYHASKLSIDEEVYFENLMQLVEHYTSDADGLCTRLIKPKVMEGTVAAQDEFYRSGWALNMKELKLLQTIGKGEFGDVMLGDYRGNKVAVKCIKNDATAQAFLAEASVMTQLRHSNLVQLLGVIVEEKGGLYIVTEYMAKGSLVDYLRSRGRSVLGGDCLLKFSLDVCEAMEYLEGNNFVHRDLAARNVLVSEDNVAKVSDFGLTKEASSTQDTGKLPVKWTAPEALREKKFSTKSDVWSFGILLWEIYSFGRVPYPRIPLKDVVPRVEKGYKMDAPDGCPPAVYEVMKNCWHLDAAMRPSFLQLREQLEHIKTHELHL
Chain of Cyclin-dependent kinase 1 (P06493 whole entry): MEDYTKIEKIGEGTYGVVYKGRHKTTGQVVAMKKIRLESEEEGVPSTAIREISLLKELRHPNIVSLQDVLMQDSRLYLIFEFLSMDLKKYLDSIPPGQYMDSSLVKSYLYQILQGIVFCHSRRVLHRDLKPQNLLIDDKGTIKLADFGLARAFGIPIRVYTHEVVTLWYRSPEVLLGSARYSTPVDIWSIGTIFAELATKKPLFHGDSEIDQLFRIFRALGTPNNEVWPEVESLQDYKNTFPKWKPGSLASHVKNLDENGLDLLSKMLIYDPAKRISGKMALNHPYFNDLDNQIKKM
Chain of Dual specificity mitogen-activated protein kinase kinase 1 (Q02750 whole entry): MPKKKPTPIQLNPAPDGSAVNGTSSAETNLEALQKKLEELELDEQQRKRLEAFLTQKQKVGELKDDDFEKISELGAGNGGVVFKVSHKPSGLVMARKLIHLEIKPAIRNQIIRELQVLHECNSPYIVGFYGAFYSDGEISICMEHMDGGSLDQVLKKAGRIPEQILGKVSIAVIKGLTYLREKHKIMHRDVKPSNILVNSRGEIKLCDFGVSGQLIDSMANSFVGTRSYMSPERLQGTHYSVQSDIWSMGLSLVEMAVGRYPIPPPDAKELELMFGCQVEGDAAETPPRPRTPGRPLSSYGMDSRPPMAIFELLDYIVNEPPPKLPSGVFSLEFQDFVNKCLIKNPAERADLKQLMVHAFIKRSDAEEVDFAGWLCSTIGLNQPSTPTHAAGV
Chain of Proto-oncogene tyrosine-protein kinase Src (P12931 2-536 limits assumed): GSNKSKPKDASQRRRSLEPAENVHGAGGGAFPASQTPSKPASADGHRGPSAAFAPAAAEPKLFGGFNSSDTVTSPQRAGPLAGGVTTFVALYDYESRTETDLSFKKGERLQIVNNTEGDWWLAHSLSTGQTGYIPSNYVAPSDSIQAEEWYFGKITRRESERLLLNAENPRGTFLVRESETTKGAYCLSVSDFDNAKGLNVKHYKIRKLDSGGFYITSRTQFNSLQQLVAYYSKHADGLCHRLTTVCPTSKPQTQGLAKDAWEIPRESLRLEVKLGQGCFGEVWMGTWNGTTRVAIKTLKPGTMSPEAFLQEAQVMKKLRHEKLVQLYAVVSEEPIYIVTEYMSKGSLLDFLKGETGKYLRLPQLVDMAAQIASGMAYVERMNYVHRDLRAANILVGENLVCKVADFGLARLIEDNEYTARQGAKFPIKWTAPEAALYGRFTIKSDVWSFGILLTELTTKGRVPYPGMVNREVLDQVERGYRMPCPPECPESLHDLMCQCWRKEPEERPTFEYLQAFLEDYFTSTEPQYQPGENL

## NC(=O)c1c(-c2ccc(Oc3ccccc3)cc2)[nH]c(C(=O)c2ccc(Br)cc2)c1N
[1]
  C50: 5.9 nM

## NC(=O)c1c(-c2ccc(Oc3ccccc3)cc2)[nH]c(C(=O)c2ccc(F)cc2)c1N
[1]
  C50: 10 nM

## NC(=O)c1c(-c2ccc(Oc3ncccn3)cc2)[nH]c(C(=O)c2c(F)cccc2F)c1N
[1]
  C50: > 100 nM

## NC(=O)c1c(-c2ccc(Oc3ccccc3)cc2)[nH]c(C(=O)c2ccc(Cl)cc2)c1N
[1]
  C50: 7 nM

## NC(=O)c1c(-c2ccc(Oc3ccccc3)cc2)[nH]c(C(=O)c2cc(Cl)cc(Cl)c2)c1N
[1]
  C50: 38 nM

## NC(=O)c1c(-c2ccc(Oc3ccccc3)cc2)[nH]c(C(=O)c2c(F)cccc2F)c1N
[1]
  C50: 1.3 nM
[2]
  IC50: 31 nM
[3]
  IC50: 23 nM
[4]
  IC50: 4.5 nM
[5]
  IC50: > 10000 nM
[6]
  IC50: > 10000 nM
[7]
  IC50: > 10000 nM
[8]
  IC50: > 10000 nM
[9]
  IC50: > 10000 nM
[10]
  IC50: > 10000 nM
[11]
  IC50: > 10000 nM
[12]
  IC50: > 10000 nM
[13]
  Ratio IC50: > 17
[14]
  Ratio IC50: > 3

## Cc1ccc(C(=O)c2[nH]c(-c3ccc(Oc4ccccc4)cc3)c(C(N)=O)c2N)c(C)c1
[1]
  C50: 1.8 nM

## Cc1cccc(C(=O)c2[nH]c(-c3ccc(Oc4ccccc4)cc3)c(C(N)=O)c2N)c1
[1]
  C50: 4 nM
[2]
  IC50: 420 nM

## NC(=O)c1c(-c2ccc(NC(=O)c3ccccc3)cc2)[nH]c(C(=O)c2c(F)cccc2F)c1N
[1]
  C50: > 100 nM

## NC(=O)c1c(-c2ccc(Oc3ccccc3)cc2)[nH]c(C(=O)c2ccccc2Br)c1N
[1]
  C50: 2.5 nM
[2]
  IC50: 150 nM

## NC(=O)c1c(-c2ccc(Oc3ccccc3)cc2)[nH]c(C(=O)c2cccc(Br)c2)c1N
[1]
  C50: 6.2 nM

## Cc1cccc(Cl)c1CNc1ccc(-c2[nH]c(C(=O)c3c(F)cccc3F)c(N)c2C(N)=O)cc1
[1]
  C50: 3.6 nM
[2]
  IC50: 56 nM

## COc1ccccc1C(=O)c1[nH]c(-c2ccc(Oc3ccccc3)cc2)c(C(N)=O)c1N
[1]
  C50: 9.4 nM

## NC(=O)c1c(-c2ccc(Oc3ccccc3)cc2)[nH]c(C(=O)c2c(F)cc(F)cc2F)c1N
[1]
  C50: 1.8 nM
[2]
  IC50: 62 nM

## Cc1cccc(C(=O)c2[nH]c(-c3ccc(Oc4ccccc4)cc3)c(C(N)=O)c2N)c1C
[1]
  C50: 2.6 nM
[2]
  IC50: 110 nM

## NC(=O)c1c(-c2ccc(Oc3ccccc3)cc2)[nH]c(C(=O)c2ccccc2C(F)(F)F)c1N
[1]
  C50: 3.5 nM
[2]
  IC50: 68 nM

## NC(=O)c1c(-c2ccc(NCc3cc(Cl)ccc3Cl)cc2)[nH]c(C(=O)c2c(F)cccc2F)c1N
[1]
  C50: 93 nM

## NC(=O)c1c(-c2ccc(N)cc2)[nH]c(C(=O)c2c(F)cccc2F)c1N
[1]
  C50: > 100 nM
[2]
  IC50: >1000 nM

## NC(=O)c1c(-c2ccc(Oc3ccccc3)cc2)[nH]c(C(=O)c2ccccc2Cl)c1N
[1]
  C50: 1.8 nM
[2]
  IC50: 69 nM

## NC(=O)c1c(-c2ccc(Oc3ccccc3)cc2)[nH]c(C(=O)c2ccccc2F)c1N
[1]
  C50: 1.5 nM

## COc1ccc(-c2[nH]c(C(=O)c3c(F)cccc3F)c(N)c2C(N)=O)cc1
[1]
  C50: > 100 nM

## CN(Cc1c(Cl)cccc1Cl)c1ccc(-c2[nH]c(C(=O)c3c(F)cccc3F)c(N)c2C(N)=O)cc1
[1]
  C50: 92 nM
[2]
  IC50: >1000 nM

## NC(=O)c1c(-c2ccc(NCc3c(Cl)cccc3Cl)cc2)[nH]c(C(=O)c2c(F)cccc2F)c1N
[1]
  C50: 0.92 nM
[2]
  IC50: 31 nM

## NC(=O)c1c(-c2ccc(Oc3ccccc3)cc2)[nH]c(C(=O)c2ccc(Cl)cc2Cl)c1N
[1]
  C50: 2.3 nM

## Cc1ccc(C(=O)c2[nH]c(-c3ccc(Oc4ccccc4)cc3)c(C(N)=O)c2N)cc1
[1]
  C50: 2.8 nM
[2]
  IC50: 180 nM

## NC(=O)c1c(-c2ccc(Oc3ccccc3)cc2)[nH]c(C(=O)c2cccc(F)c2)c1N
[1]
  C50: 5 nM

## NC(=O)c1c(-c2ccc(OCc3c(Cl)cccc3Cl)cc2)[nH]c(C(=O)c2c(F)cccc2F)c1N
[1]
  C50: > 100 nM
[2]
  IC50: >1000 nM

## NC(=O)c1c(-c2ccc(OCc3ccccc3)cc2)[nH]c(C(=O)c2c(F)cccc2F)c1N
[1]
  C50: 6.1 nM
[2]
  IC50: >1000 nM

## NC(=O)c1c(-c2ccc(Oc3ccccc3)cc2)[nH]c(C(=O)c2cc(Cl)ccc2Cl)c1N
[1]
  C50: 19 nM

## Cc1cc(C)cc(C(=O)c2[nH]c(-c3ccc(Oc4ccccc4)cc3)c(C(N)=O)c2N)c1
[1]
  C50: 13 nM

## NC(=O)c1c(-c2ccc(NCC3CCCCC3)cc2)[nH]c(C(=O)c2c(F)cccc2F)c1N
[1]
  C50: 74 nM

## NC(=O)c1c(-c2ccc(Oc3ccccc3)cc2)[nH]c(C(=O)c2ccc(Oc3ccccc3)cc2)c1N
[1]
  C50: 49 nM

## Cc1ccccc1C(=O)c1[nH]c(-c2ccc(Oc3ccccc3)cc2)c(C(N)=O)c1N
[1]
  C50: 2.7 nM
[2]
  IC50: 180 nM

## Cc1ccc(C)c(C(=O)c2[nH]c(-c3ccc(Oc4ccccc4)cc3)c(C(N)=O)c2N)c1
[1]
  C50: 10 nM

## NC(=O)c1c(-c2ccc(Oc3ccccc3)cc2)[nH]c(C(=O)c2ccccc2)c1N
[1]
  C50: 11 nM

## NC(=O)c1c(-c2ccc(NCc3ccccc3)cc2)[nH]c(C(=O)c2c(F)cccc2F)c1N
[1]
  C50: 6.4 nM

## NC(=O)c1c(-c2ccc(Oc3ccccc3)cc2)[nH]c(C(=O)c2cccc(Cl)c2Cl)c1N
[1]
  C50: 1.2 nM
[2]
  IC50: 45 nM

## NC(=O)c1c(-c2ccc(Oc3ccccc3)cc2)[nH]c(C(=O)c2cccc(Cl)c2)c1N
[1]
  C50: 6.3 nM
